Assay results as given in the EternaBench riboswitch data.

System: MS2 coat protein
Test: apparent Kd, MS2 coat protein; higher = weaker binding; RNA-MaP array; FMN 200 µM where present
Method in brief: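 Each design was made on Illumina sequencing-chip clusters by stalled E. coli RNA polymerase and titrated with SNAP-549-labelled MS2 coat protein from 0.7 or 1.5 nM, doubling to 3 µM, in the absence and then the presence of constant ligand. The buffer was 100 mM Tris-HCl pH 7.5, 80 mM KCl, 4 mM MgCl2, BSA, DTT, yeast tRNA and Tween-20. The apparent Kd is the median of filtered per-cluster fits of binding curves, with green signal normalised to red-channel RNA signal and control-cluster median Fmax.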

[1] = designed as: OFF switch for flavin mononucleotide, no ligand
[2] = ligand present: flavin mononucleotide, designed as: OFF switch for flavin mononucleotide
[3] = designed as: ON switch for flavin mononucleotide, no ligand
[4] = ligand present: flavin mononucleotide, designed as: ON switch for flavin mononucleotide

GUCCAACAUGAGGAUCACCCAUGUGAGGAUAUGCGAAUUUCAUCAAAAGAUGAAAUUUGCAGAAGGCACAGGAC
apparent Kd [1]: 20.2 nM | apparent Kd [2]: 32.8 nM

GGAUAGGACAGAGGAUAUACAGAUAGGAUCUACUAUCAAACAUUCCUGACAUGAGGAUCACCCAUGUAGAAGGCUGUCCUAUCG
apparent Kd [1]: 22.7 nM | apparent Kd [2]: 75.4 nM

AAAUAACCUAGCAAAAUUUCCUCACAUGAGGAUCACCCAUGUAGAAGGCUGUCCUAAAAUAGGACAGAGGAUAUACAUGCUAGG
apparent Kd [1]: 10.6 nM | apparent Kd [2]: 171 nM

GAUUAACAUGAGGAUCACCCAUGUCGUAUUAUGGGAGGAUAUACGUGGACCGUAGUCCGCGUAGAAGGCCUAAUUG
apparent Kd [3]: 93.8 nM | apparent Kd [4]: 28.7 nM

GCCUCACAUGAGGAUCACCCAUGUCAGGAUAUAGGAGAUGGCAGAAAUCCUACCAUCGCUAGAAGGGACUGGCA
apparent Kd [1]: 43.4 nM | apparent Kd [2]: 76.4 nM

AAAAAAAAAAGACAGGAUAUCCAAAAAAAAACAUGAGGAUCACCCAUGUAAAAAAAAAAAAAGUGGGAGAAGGGUCAAAAAAAAAA
apparent Kd [3]: 57.7 nM | apparent Kd [4]: 23.2 nM

UUGCUCGUGUGAGGAUAUGCCGCCGUUUCGGCUGCAGAAGGUACUAUAAUACAUGAGGAUCACCCAUGUCUCUGUUGUUUCGUG
apparent Kd [3]: 27.6 nM | apparent Kd [4]: 27.1 nM

GCUGGACAAGGAUAUACAUUCGUGCUUCGGCACGUAAGAUCACAUGAGGAUCACCCAUGUAGAAGGUGUCCAGC
apparent Kd [1]: 67.8 nM | apparent Kd [2]: 612 nM

GCGUCAGAAUUAAUUGUGACAGACAGAAGGCAAUAGUAUGUGUCCGACAUGAGGAUCACCCAUGUUGAGGAUAUGUCUUGACGC
apparent Kd [1]: 4.76 nM | apparent Kd [2]: 5.87 nM

UGAUCUUGGGUCAGGAUAUGCUGGUAUUUUUGCCAGCAGAAGGGACAUGAGGAUCACCCAUGUUCUUGGUUUUU
apparent Kd [1]: 11.7 nM | apparent Kd [2]: 14.9 nM

AAAUCAGCAGGAUAUACGAUUUUAUGCUAGAUAGAGGGACCACAUGAGGAUCACCCAUGUAGAAGGGCUAGAUA
apparent Kd [1]: 24.6 nM | apparent Kd [2]: 26.4 nM

UACUUCCGAGGAUAUACAUGAGGAUCACCCAUGUGCUUCAGCAUCGAAAGAUGCAUGGGUAGAAGGCGGUAGUU
apparent Kd [1]: 44.6 nM | apparent Kd [2]: 50.4 nM

AGCUCCGCUCGAGGAUAUAGCUGCAUGUAGUGUCCUGAGGCACAUGAGGAUCACCCAUGUGUAGGCUAGAAGGCGACGGACAUU
apparent Kd [1]: 43.3 nM | apparent Kd [2]: 152 nM

GUAGAGUAAGGAUAUGUAGAAUAGGAUAGAAUGGUUAGAAUACAGAAGGUACAUGAGGAUCACCCAUGUAAUGU
apparent Kd [1]: 17.7 nM | apparent Kd [2]: 19.6 nM

AUGCUAGUGUGAGGAUAUCAACAUGAGGAUCACCCAUGUUGGAAGUACCCGACAUGAGGUACGGAUGAGAAGGUACAUUAGCAU
apparent Kd [1]: 15.6 nM | apparent Kd [2]: 25.3 nM

UGGAUCAUGGGAGGAUAUCCUCAAGAGACAUGAGGAUCACCCAUGUAUUAUAUGCCUCAUGGCAUGGAGAAGGCCCAUGAUCCU
apparent Kd [3]: 176 nM | apparent Kd [4]: 161 nM

AGCUGUGGCCGAGGAUAUCUAUCCAAUAAAACCGAAAUAUAAUCGGACAUGAGGAUCACCCAUGUAGAGAAGGCGGUCUCAGCA
apparent Kd [1]: 22.4 nM | apparent Kd [2]: 30.5 nM

AGUUACAAACACAACAUGAGGAUCACCCAUGUACUCUCAUGUAAGGAUAUACAUUCGUAUAGAAAGUAGAAGGUACUAAUUAUG
apparent Kd [3]: 515 nM | apparent Kd [4]: 340 nM

CUCUUGUUAGGAUAUCAAACCGGCAGCGGAGCCGCCGGAAGUGAGAAGGGACAUGAGGAUCACCCAUGUAAGAA
apparent Kd [1]: 81.6 nM | apparent Kd [2]: 256 nM

UUGGACGUCGUAGGAUAUGUAGGAUAUUCCUACAUGAGGAUCACCCAUGUUGACAUGGAAGGAGGACAGAAGGACGAUGUCCAU
apparent Kd [3]: 524 nM | apparent Kd [4]: 23.3 nM

UGCAGGUGAGGAUAUGCGGGCGAGCUAACAUAAGCAUCGAAGCAGAAGGCACAUGAGGAUCACCCAUGUAGUCC
apparent Kd [1]: 18.9 nM | apparent Kd [2]: 28 nM

AAAAAGUCAGGAUAUGGCAAAGGUCACGAAAGUGACAAAGGCUAGAAGGGACAUGAGGAUCACCCAUGUAAAAA
apparent Kd [1]: 29 nM | apparent Kd [2]: 32.4 nM

CUUUCGUGAGGAUAUCAGUAGUAAUAAUAUAAAAUUACUACUGAGAAGGCACAUGAGGAUCACCCAUGUUCCUC
apparent Kd [1]: 24.5 nM | apparent Kd [2]: 114 nM

UGUCGGAGCAGAGGAUAUUACAUGAGGAUCACCCAUGUAUGAACCAAUAACUGGAAACAGCAAUGUAAGAAGGCUGCUCCGACA
apparent Kd [1]: 7.6 nM | apparent Kd [2]: 42.5 nM

CCUCUACAUGAGGAUCACCCAUGUGAGGAUAUGCGAGGCGCACUCGAUGAGCGCGCCGGUAGAAGGCAUGUGGU
apparent Kd [1]: 24 nM | apparent Kd [2]: 55 nM

AGUGCUAUGUAGAAGGCAGAUCUGAUUCAGAUCUGAGGAUAUACAUGAGGAUCACCCAUGUUAUGCACCAGCACGAGAGUGCAA
apparent Kd [1]: 8.2 nM | apparent Kd [2]: 17.5 nM

UUGUUAUAUGUAGGAUAUGCAUAUUAUUAUUGUGCAGAAGGACAUGAGGAUCACCCAUGUAUAUUAUUAUUAUAUAUUAUAUAU
apparent Kd [1]: 31.4 nM | apparent Kd [2]: 46 nM
